# Source: the M2OR odorant receptor database
# Target: T1, UniProt Q8VGU3
# T1 sequence (whole entry): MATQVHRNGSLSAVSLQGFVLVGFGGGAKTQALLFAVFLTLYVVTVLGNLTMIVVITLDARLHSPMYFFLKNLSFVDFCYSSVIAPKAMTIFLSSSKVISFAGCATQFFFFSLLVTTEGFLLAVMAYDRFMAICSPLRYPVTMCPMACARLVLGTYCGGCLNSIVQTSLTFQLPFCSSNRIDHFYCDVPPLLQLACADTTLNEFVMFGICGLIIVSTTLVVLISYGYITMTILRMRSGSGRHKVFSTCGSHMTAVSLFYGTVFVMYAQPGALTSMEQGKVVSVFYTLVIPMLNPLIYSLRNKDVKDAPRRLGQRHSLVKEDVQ
# Details: stereoisomer not certain
# In short: (§1)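 Each entry records the cell line, G-protein, co-transfected protein and tags used. Methods varied with the source, often transient luciferase assays in mammalian cell lines. A receptor–molecule pair is called responsive (active) if the original authors judged its signal statistically different from baseline and non-responsive (inactive) otherwise.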
row,SMILES,odorant receptor agonist call
1,CCCCCCCCC(=O)O,inactive
2,CCCCC(=O)O,inactive
3,CC(C)=CCCC(C)CCO (centres undefined),inactive
4,CCCCCCCCCO,inactive
5,CCCCCCCC(C)=O,inactive
6,O=C1Cc2ccccc2O1,inactive
7,CCCC(=O)C(C)=O,inactive
8,CC(=O)OCC=C(C)C,inactive
9,CCCCCC=O,inactive
10,CC(=O)Oc1ccccc1,inactive
11,COc1cc(C(=O)O)ccc1O,inactive
12,CCCCCC(=O)CC,inactive
13,CCCCCCCCCS,inactive
14,CCCCCCO,inactive
15,CCOC(=O)C(C)C,inactive
16,c1ccccc1,inactive

row,SMILES,odorant receptor agonist call
1,CCCCCCOC(C)=O,inactive
2,CCC(=O)O,inactive
3,CCCCCCCCS,inactive
4,C=C(C)C1CCC(C)C(=O)C1 (centres undefined),inactive
5,O=C(c1ccccc1)c1ccccc1,inactive
6,CCCCC(=O)CC,inactive
7,CCCCC(C)=O,inactive
8,CCCCCCCCCC(=O)[O-].[H+],inactive
9,CCCCOC=O,inactive
10,CCCCCCCCCCO,inactive
11,CCCCCCCCO,inactive
12,CCCCCC1=C(C)CCC1=O,inactive
13,C=CCOC(=O)CCCCCC,inactive
14,CCCCCCCO,inactive
15,CC(C)=CCCC(C)=CCO,inactive
16,CCC(=O)C(=O)CC,inactive

# Target: T2, UniProt Q8VGV1
# T2 sequence (whole entry): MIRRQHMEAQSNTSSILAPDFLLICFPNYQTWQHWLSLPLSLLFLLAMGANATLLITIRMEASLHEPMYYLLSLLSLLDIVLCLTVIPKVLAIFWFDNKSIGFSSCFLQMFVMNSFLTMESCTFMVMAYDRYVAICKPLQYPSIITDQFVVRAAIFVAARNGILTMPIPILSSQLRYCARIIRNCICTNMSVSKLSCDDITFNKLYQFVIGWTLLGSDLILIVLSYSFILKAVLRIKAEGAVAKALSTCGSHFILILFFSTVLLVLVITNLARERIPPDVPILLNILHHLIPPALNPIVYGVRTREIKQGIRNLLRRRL
# Details: stereoisomer not certain
# In short: as §1
row,SMILES,odorant receptor agonist call
1,CCCCCCCCC(=O)O,active
2,CCCCC(=O)O,inactive
3,CC(C)=CCCC(C)CCO (centres undefined),inactive
4,CCCCCCCCCO,inactive
5,CCCCCCCC(C)=O,inactive
6,O=C1Cc2ccccc2O1,inactive
7,CCCC(=O)C(C)=O,inactive
8,CC(=O)OCC=C(C)C,inactive
9,CCCCCC=O,inactive
10,CC(=O)Oc1ccccc1,inactive
11,COc1cc(C(=O)O)ccc1O,inactive
12,CCCCCC(=O)CC,inactive
13,CCCCCCCCCS,inactive
14,CCCCCCO,inactive
15,CCOC(=O)C(C)C,inactive
16,c1ccccc1,inactive

row,SMILES,odorant receptor agonist call
1,CCCCCCOC(C)=O,inactive
2,CCC(=O)O,inactive
3,CCCCCCCCS,inactive
4,C=C(C)C1CCC(C)C(=O)C1 (centres undefined),inactive
5,O=C(c1ccccc1)c1ccccc1,inactive
6,CCCCC(=O)CC,inactive
7,CCCCC(C)=O,inactive
8,CCCCCCCCCC(=O)[O-].[H+],active
9,CCCCOC=O,inactive
10,CCCCCCCCCCO,inactive
11,CCCCCCCCO,inactive
12,CCCCCC1=C(C)CCC1=O,inactive
13,C=CCOC(=O)CCCCCC,inactive
14,CCCCCCCO,inactive
15,CC(C)=CCCC(C)=CCO,inactive
16,CCC(=O)C(=O)CC,inactive
